The source made the active and inactive calls. No cut-off for these calls is given here.
Tests used:
[1] = target: Serine/threonine-protein kinase mTOR (Homo sapiens) (UniProt P42345); assay: Inhibition of mTOR
[2] = Inhibition of PI3K
Plasma [3] = assay: Stability in mouse plasma in presence of esterase inhibitor sodium fluoride; format: ADME, cell-free
Procedure, shortened: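 Compound was incubated in nude mouse plasma or whole blood at 37 °C for 2 h, with heparin or sodium fluoride/EDTA as anticoagulant. Time-point samples were quenched with acetonitrile, dried, reconstituted and analysed by LC/MS for parent and hydrolysis products.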

U-87MG ATCC [4] = assay: Antitumor activity against human U87MG cells xenografted in nude mouse assessed as tumor growth inhibition at 3 mg/kg, iv once weekly; format: functional, organism-based; parameters: dose 3 mg/kg
Procedure, shortened: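 U87MG glioma xenografts in nude mice were staged and randomized (n = 10). Dosing was iv once weekly in D5W (days 0, 6 or days 0, 6, 13), with vehicle controls. Tumor volume was measured twice weekly.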

[5] = Stability in mouse plasma assessed as compound remaining after 120 mins relative to basal level; format: ADME, cell-free; details: read-out: Stability
Procedure, shortened: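 Compound was incubated in heparinized plasma at 37 °C for 2 h. Samples taken at various time points were quenched with acetonitrile, dried under nitrogen and reconstituted in methanol/water 20:80. Intact compound was quantified by LC/MS.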

U-87MG ATCC [6] = assay: Antitumor activity against human U87MG cells xenografted in nude mouse assessed as inhibition of AKT T308 phosphorylation at 10 mg/kg, iv administered as single dose measured after 2 hrs; format: functional, organism-based; parameters: dose 10 mg/kg
Procedure, shortened: (§1)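 Nude mice bearing U87MG tumors got a single iv dose. Tumors were excised 2 h later and analysed by Western blot for phosphoproteins (AKT S473, T308) against vehicle-treated controls.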

U-87MG ATCC [7] = assay: Antitumor activity against human U87MG cells xenografted in nude mouse assessed as inhibition of S6K phosphorylation at 10 mg/kg, iv administered as single dose measured after 2 hrs; format: functional, organism-based; parameters: dose 10 mg/kg
[8] = Solubility in water; format: physicochemical; details: buffer
U-87MG ATCC [9] = assay: Antitumor activity against human U87MG cells xenografted in nude mouse assessed as inhibition of AKT S473 phosphorylation at 10 mg/kg, iv administered as single dose measured after 2 hrs; format: functional, organism-based; parameters: dose 10 mg/kg; procedure, shortened: as §1
A498 = assay: Antitumor activity against human A498 cells xenografted in nude mouse assessed as tumor growth inhibition at 25 mg/kg, iv once weekly
Plasma [10] = assay: Stability in mouse plasma after 5 hrs; format: ADME, cell-free
Plasma [11] = assay: Stability in rat plasma after 5 hrs; format: ADME, cell-free
Plasma [12] = assay: Stability in human plasma after 5 hrs; format: ADME, cell-free

inhibition [1]	inhibition [2]	Stability (Plasma [3])	remaining at 2 h [5] [%]	solubility [8]	Stability (Plasma [10])	Stability (Plasma [11])	Stability (Plasma [12])	SMILES	Activity (U-87MG ATCC [4])	Activity (U-87MG ATCC [6])	Activity (U-87MG ATCC [7])	Activity (U-87MG ATCC [9])	Activity (A498)
inactive	inactive	Stable	4					COC[C@H]1OC(=O)/C(=C\N(C)CCCN(C)C)C2=C(O)C(=O)C3=C([C@H](OC(C)=O)C[C@]4(C)[C@@H](OC(=O)CCCCC(=O)O[C@@H]5CC[C@@H](C[C@@H](C)[C@@H]6CC(=O)[C@H](C)/C=C(\C)[C@@H](O)[C@@H](OC)C(=O)[C@H](C)C[C@H](C)/C=C/C=C/C=C(\C)[C@@H](OC)C[C@@H]7CC[C@@H](C)[C@@](O)(O7)C(=O)C(=O)N7CCCC[C@H]7C(=O)O6)C[C@H]5OC)CC[C@@H]34)[C@]21C	Active				
inactive	inactive	Stable	15					COC[C@H]1OC(=O)/C(=C\N(C)CCCN(C)C)C2=C(O)C(=O)C3=C([C@H](OC(C)=O)C[C@]4(C)[C@@H](OC(=O)CCC(=O)O[C@@H]5CC[C@@H](C[C@@H](C)[C@@H]6CC(=O)[C@H](C)/C=C(\C)[C@@H](O)[C@@H](OC)C(=O)[C@H](C)C[C@H](C)/C=C/C=C/C=C(\C)[C@@H](OC)C[C@@H]7CC[C@@H](C)[C@@](O)(O7)C(=O)C(=O)N7CCCC[C@H]7C(=O)O6)C[C@H]5OC)CC[C@@H]34)[C@]21C	Active				
				Insoluble				CO[C@H]1C[C@@H]2CC[C@@H](C)[C@@](O)(O2)C(=O)C(=O)N2CCCC[C@H]2C(=O)O[C@H]([C@H](C)C[C@@H]2CC[C@@H](O)[C@H](OC)C2)CC(=O)[C@H](C)/C=C(\C)[C@@H](O)[C@@H](OC)C(=O)[C@H](C)C[C@H](C)/C=C/C=C/C=C/1C [SIROLIMUS]		inactive	Active	inactive	Active
inactive	inactive				Stable	Stable	Stable	C=CCN(/C=C1\C(=O)O[C@H](COC)[C@@]2(C)C1=C(O)C(=O)C1=C2[C@H](OC(C)=O)C[C@]2(C)[C@@H](OC(=O)CCCCCCC(=O)O[C@H]3CC[C@H](C[C@@H](C)[C@@H]4CC(=O)[C@H](C)/C=C(\C)[C@@H](O)[C@@H](OC)C(=O)[C@H](C)C[C@H](C)/C=C/C=C/C=C(\C)[C@@H](OC)C[C@@H]5CC[C@@H](C)[C@@](O)(O5)C(=O)C(=O)N5CCCC[C@H]5C(=O)O4)CC3)CC[C@@H]12)CC=C					
